Ki data for 32 compounds are collected here from ChEMBL document CHEMBL1121885, “Inhibition of inosinic acid dehydrogenase by 8-substituted purine nucleotides” (J Med Chem, 1981).

The target in this assay is T1, Inosine-5'-monophosphate dehydrogenase (Escherichia coli K-12, UniProt P0ADG7).
T1 sequence (P0ADG7 whole entry): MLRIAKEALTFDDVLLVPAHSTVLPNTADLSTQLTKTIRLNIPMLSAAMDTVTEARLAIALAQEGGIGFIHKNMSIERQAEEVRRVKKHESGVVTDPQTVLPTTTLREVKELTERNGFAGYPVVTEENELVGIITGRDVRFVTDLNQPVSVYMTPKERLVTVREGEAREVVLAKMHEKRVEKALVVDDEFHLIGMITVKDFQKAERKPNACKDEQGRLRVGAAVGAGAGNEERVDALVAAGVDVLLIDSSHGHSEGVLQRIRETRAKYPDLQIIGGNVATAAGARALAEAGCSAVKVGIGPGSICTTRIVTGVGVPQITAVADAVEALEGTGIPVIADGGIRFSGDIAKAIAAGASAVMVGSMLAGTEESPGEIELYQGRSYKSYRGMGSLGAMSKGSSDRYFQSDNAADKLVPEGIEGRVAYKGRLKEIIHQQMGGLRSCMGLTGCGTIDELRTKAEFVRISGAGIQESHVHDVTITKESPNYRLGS
In words: Inhibition of inosine monophosphate dehydrogenase in Escherichia coli. The gist of the method:
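E. coli B IMP-DH (0-40% ammonium sulfate fraction of frozen paste, redissolved in 0.05 M Tris pH 8.5). Enzyme-started, 25 °C, NADH rise at 360 nm; Ki from weighted fit to linear competitive equation.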

SMILES strings stand for the structures.

Consider `O=c1[nH]cnc2c1nc(SCc1ccccc1)n2C1O[C@H](COP(=O)(O)O)[C@@H](O)[C@H]1O` (some centres not stated), for which the Ki (as a rule, a dissociation constant, usually derived from enzyme kinetics or from competition with a known ligand) stood at 46 µM.
The compound `N#Cc1ccc(CSc2nc3c(N)ncnc3n2C2O[C@H](COP(=O)(O)O)[C@@H](O)[C@H]2O)cc1` (some centres not stated) registered a Ki of 58 µM.
The compound `CC(C)(C)c1ccc(CSc2nc3c(N)ncnc3n2C2O[C@H](COP(=O)(O)O)[C@@H](O)[C@H]2O)cc1` (some centres not stated) displayed a Ki of 130 µM.
With `Nc1ncnc2c1nc(Sc1ccccc1)n2C1O[C@H](COP(=O)(O)O)[C@@H](O)[C@H]1O` (some centres not stated) the figure was 137 µM; with `COc1ccc(CSc2nc3c(=O)[nH]cnc3n2C2O[C@H](COP(=O)(O)O)[C@@H](O)[C@H]2O)cc1` (some centres not stated), 41 µM; with `O=c1[nH]cnc2c1nc(SCc1ccc(Cl)cc1)n2C1O[C@H](COP(=O)(O)O)[C@@H](O)[C@H]1O` (some centres not stated), 29 µM.
With `Nc1ncnc2c1nc(SCc1cccc([N+](=O)[O-])c1)n2C1O[C@H](COP(=O)(O)O)[C@@H](O)[C@H]1O` (some centres not stated) the figure was 47 µM.
To `Nc1ncnc2c1nc(SCc1cc([N+](=O)[O-])cc([N+](=O)[O-])c1)n2C1O[C@H](COP(=O)(O)O)[C@@H](O)[C@H]1O` (some centres not stated) belongs 21 µM; to `O=[N+]([O-])c1ccc(CCSc2nc3c(O)ncnc3n2C2O[C@H](COP(=O)(O)O)[C@@H](O)[C@H]2O)cc1` (some centres not stated), 54 µM.
For the compound `Nc1ncnc2c1ncn2[C@@H]1O[C@H](COP(=O)(O)O)[C@@H](O)[C@H]1O` [ADENOSINE PHOSPHATE], the Ki was 450 µM.
To `O=P(O)(O)OC[C@H]1OC(n2c(NCc3ccccc3)nc3c(O)ncnc32)[C@H](O)[C@@H]1O` (some centres not stated) belongs 236 µM; to `CCCCCSc1nc2c(N)ncnc2n1C1O[C@H](COP(=O)(O)O)[C@@H](O)[C@H]1O` (some centres not stated), 84 µM; to `Nc1ncnc2c1nc(SCc1ccc(F)cc1)n2C1O[C@H](COP(=O)(O)O)[C@@H](O)[C@H]1O` (some centres not stated), 74 µM.
To `Nc1ncnc2c1nc(Sc1ccc(Cl)cc1)n2C1O[C@H](COP(=O)(O)O)[C@@H](O)[C@H]1O` (some centres not stated) belongs 70 µM; to `O=P(O)(O)OC[C@H]1OC(n2c(Sc3ccccc3)nc3c(O)ncnc32)[C@H](O)[C@@H]1O` (some centres not stated), 68 µM.
With `Nc1ncnc2c1nc(SCCc1ccccc1)n2C1O[C@H](COP(=O)(O)O)[C@@H](O)[C@H]1O` (some centres not stated) the figure was 91 µM.
Take `Nc1ncnc2c1nc(S)n2C1O[C@H](COP(=O)(O)O)[C@@H](O)[C@H]1O` (some centres not stated): the Ki was 98 µM.
With `O=[N+]([O-])c1ccc(CSc2nc3c(O)ncnc3n2C2O[C@H](COP(=O)(O)O)[C@@H](O)[C@H]2O)cc1` (some centres not stated) the figure was 26 µM; with `Nc1ncnc2c1nc(SCc1ccc(C(=O)O)cc1)n2C1O[C@H](COP(=O)(O)O)[C@@H](O)[C@H]1O` (some centres not stated), 196 µM; with `O=c1[nH]cnc2c1nc(Br)n2C1O[C@H](COP(=O)(O)O)[C@@H](O)[C@H]1O` (some centres not stated), 271 µM.
Compound `O=c1[nH]cnc2c1nc(Sc1cccc(C(F)(F)F)c1)n2C1O[C@H](COP(=O)(O)O)[C@@H](O)[C@H]1O` (some centres not stated) gave a Ki of 105 µM.
In turn, `COc1ccc(CSc2nc3c(N)ncnc3n2C2O[C@H](COP(=O)(O)O)[C@@H](O)[C@H]2O)cc1` (some centres not stated) yielded a Ki of 84 µM.
`Nc1ncnc2c1nc(NCc1ccccc1)n2C1O[C@H](COP(=O)(O)O)[C@@H](O)[C@H]1O` (some centres not stated) gave a Ki of 275 µM.
In turn, `Nc1ncnc2c1nc(SCCCc1ccccc1)n2C1O[C@H](COP(=O)(O)O)[C@@H](O)[C@H]1O` (some centres not stated) returned a Ki of 64 µM.
On to `N#Cc1ccc(CSc2nc3c(O)ncnc3n2C2O[C@H](COP(=O)(O)O)[C@@H](O)[C@H]2O)cc1` (some centres not stated), for which affinity was put at a Ki of 19 µM.
To `Nc1ncnc2c1nc(SCCc1ccc([N+](=O)[O-])cc1)n2C1O[C@H](COP(=O)(O)O)[C@@H](O)[C@H]1O` (some centres not stated) belongs 68 µM; to `Nc1ncnc2c1nc(SCc1ccc([N+](=O)[O-])cc1Cl)n2C1O[C@H](COP(=O)(O)O)[C@@H](O)[C@H]1O` (some centres not stated), 17 µM; to `Nc1ncnc2c1nc(SCc1ccc([N+](=O)[O-])cc1)n2C1O[C@H](COP(=O)(O)O)[C@@H](O)[C@H]1O` (some centres not stated), 52 µM.
`Nc1ncnc2c1nc(SCc1ccccc1)n2C1O[C@H](COP(=O)(O)O)[C@@H](O)[C@H]1O` (some centres not stated) returned a Ki of 124 µM.
Take `Nc1ncnc2c1nc(SCc1ccc(Cl)cc1)n2C1O[C@H](COP(=O)(O)O)[C@@H](O)[C@H]1O` (some centres not stated): the Ki was found to be 53 µM.
`CC(C)(C)c1ccc(CSc2nc3c(=O)[nH]cnc3n2C2O[C@H](COP(=O)(O)O)[C@@H](O)[C@H]2O)cc1` (some centres not stated) returned a Ki of 129 µM.
To `Nc1ncnc2c1nc(Br)n2[C@@H]1O[C@H](COP(=O)(O)O)[C@@H](O)[C@H]1O` belongs 161 µM.
